ChEMBL document CHEMBL5058577, “EUbOPEN Chemogenomics Library 2 (Multiplex)” (2022)

Tested on: Fibroblast
Test: Multiplex assay against human fibroblast
Format: toxicity, cell-based
In short: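 Compound was added to live cells that had been stained at seeding with Hoechst33342, BioTracker Green Microtubule Cytoskeleton Dye, MitoTracker Red and Annexin V Alexa Fluor 680, and imaging followed on a CQ1 microscope at 37°C and 5% CO2. CellPathfinder machine-learning gating divided cells into Hoechst high-intensity objects or normal cells, normal cells into healthy, pyknosed or fragmented nuclei, and pyknosed cells into mitotic or apoptotic. Tubulin, mitochondrial-mass and membrane-permeability phenotypes are per cents of healthy-nucleus cells.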

[1] = 12 h, 1 µM, compound concentration 1 uM, replicate 1
[2] = 12 h, 1 µM, compound concentration 1 uM, replicate 2
[3] = 12 h, 10 µM, compound concentration 10 uM, replicate 1
[4] = 12 h, 10 µM, compound concentration 10 uM, replicate 2
[5] = 24 h, 1 µM, compound concentration 1 uM, replicate 1
[6] = 24 h, 1 µM, compound concentration 1 uM, replicate 2
[7] = 24 h, 10 µM, compound concentration 10 uM, replicate 1
[8] = 24 h, 10 µM, compound concentration 10 uM, replicate 2
[9] = 48 h, 1 µM, compound concentration 1 uM, replicate 1
[10] = 48 h, 1 µM, compound concentration 1 uM, replicate 2
[11] = 48 h, 10 µM, compound concentration 10 uM, replicate 1
[12] = 48 h, 10 µM, compound concentration 10 uM, replicate 2

## C[C@H](N)COC(=O)[C@@H](CCCCN)NC(=O)Cc1c(-c2ccc3ccccc3c2)[nH]c2c1ccc1ccccc12
[1]
  Population Apoptotic (%): 32%
  Population Fragmented Nuclei (%): 18%
  Population Healthy Nuclei (%): 65%
  Population Hoechst High Intensity Objects (%): 1%
  Population Membrane Permeable-Phenotype (%): 0%
  Population Mitochondria Different-Phenotype (%): 7%
  Population Mitotic Cells (%): 67%
  Population Normal (%): 98%
  Population Pyknosed Nuclei (%): 15%
  Population Tubulin-Different-Phenotype (%): 32%
  Total Cell Count: 179
[2]
  Population Apoptotic (%): 50%
  Population Fragmented Nuclei (%): 25%
  Population Healthy Nuclei (%): 51%
  Population Hoechst High Intensity Objects (%): 4%
  Population Membrane Permeable-Phenotype (%): 5%
  Population Mitochondria Different-Phenotype (%): 4%
  Population Mitotic Cells (%): 50%
  Population Normal (%): 95%
  Population Pyknosed Nuclei (%): 23%
  Population Tubulin-Different-Phenotype (%): 36%
  Total Cell Count: 170
[3]
  Population Apoptotic (%): 43%
  Population Fragmented Nuclei (%): 13%
  Population Healthy Nuclei (%): 69%
  Population Hoechst High Intensity Objects (%): 2%
  Population Membrane Permeable-Phenotype (%): 1%
  Population Mitochondria Different-Phenotype (%): 8%
  Population Mitotic Cells (%): 56%
  Population Normal (%): 97%
  Population Pyknosed Nuclei (%): 16%
  Population Tubulin-Different-Phenotype (%): 33%
  Total Cell Count: 183
[4]
  Population Apoptotic (%): 62%
  Population Fragmented Nuclei (%): 32%
  Population Healthy Nuclei (%): 50%
  Population Hoechst High Intensity Objects (%): 7%
  Population Membrane Permeable-Phenotype (%): 5%
  Population Mitochondria Different-Phenotype (%): 6%
  Population Mitotic Cells (%): 37%
  Population Normal (%): 92%
  Population Pyknosed Nuclei (%): 17%
  Population Tubulin-Different-Phenotype (%): 47%
  Total Cell Count: 167
[5]
  Population Apoptotic (%): 53%
  Population Fragmented Nuclei (%): 16%
  Population Healthy Nuclei (%): 66%
  Population Hoechst High Intensity Objects (%): 3%
  Population Membrane Permeable-Phenotype (%): 0%
  Population Mitochondria Different-Phenotype (%): 5%
  Population Mitotic Cells (%): 46%
  Population Normal (%): 96%
  Population Pyknosed Nuclei (%): 17%
  Population Tubulin-Different-Phenotype (%): 30%
  Total Cell Count: 179
[6]
  Population Apoptotic (%): 29%
  Population Fragmented Nuclei (%): 25%
  Population Healthy Nuclei (%): 54%
  Population Hoechst High Intensity Objects (%): 7%
  Population Membrane Permeable-Phenotype (%): 3%
  Population Mitochondria Different-Phenotype (%): 7%
  Population Mitotic Cells (%): 70%
  Population Normal (%): 92%
  Population Pyknosed Nuclei (%): 20%
  Population Tubulin-Different-Phenotype (%): 39%
  Total Cell Count: 162
[7]
  Population Apoptotic (%): 63%
  Population Fragmented Nuclei (%): 13%
  Population Healthy Nuclei (%): 74%
  Population Hoechst High Intensity Objects (%): 7%
  Population Membrane Permeable-Phenotype (%): 0%
  Population Mitochondria Different-Phenotype (%): 5%
  Population Mitotic Cells (%): 36%
  Population Normal (%): 92%
  Population Pyknosed Nuclei (%): 11%
  Population Tubulin-Different-Phenotype (%): 31%
  Total Cell Count: 171
[8]
  Population Apoptotic (%): 50%
  Population Fragmented Nuclei (%): 36%
  Population Healthy Nuclei (%): 50%
  Population Hoechst High Intensity Objects (%): 6%
  Population Membrane Permeable-Phenotype (%): 5%
  Population Mitotic Cells (%): 50%
  Population Normal (%): 93%
  Population Pyknosed Nuclei (%): 13%
  Population Tubulin-Different-Phenotype (%): 54%
  Total Cell Count: 159
[9]
  Population Apoptotic (%): 72%
  Population Fragmented Nuclei (%): 21%
  Population Healthy Nuclei (%): 65%
  Population Hoechst High Intensity Objects (%): 5%
  Population Membrane Permeable-Phenotype (%): 0%
  Population Mitochondria Different-Phenotype (%): 7%
  Population Mitotic Cells (%): 27%
  Population Normal (%): 94%
  Population Pyknosed Nuclei (%): 12%
  Population Tubulin-Different-Phenotype (%): 26%
  Total Cell Count: 186
[10]
  Population Apoptotic (%): 51%
  Population Fragmented Nuclei (%): 30%
  Population Healthy Nuclei (%): 50%
  Population Hoechst High Intensity Objects (%): 2%
  Population Membrane Permeable-Phenotype (%): 3%
  Population Mitochondria Different-Phenotype (%): 6%
  Population Mitotic Cells (%): 48%
  Population Normal (%): 97%
  Population Pyknosed Nuclei (%): 18%
  Population Tubulin-Different-Phenotype (%): 39%
  Total Cell Count: 169
[11]
  Population Apoptotic (%): 46%
  Population Fragmented Nuclei (%): 16%
  Population Healthy Nuclei (%): 68%
  Population Hoechst High Intensity Objects (%): 9%
  Population Membrane Permeable-Phenotype (%): 0%
  Population Mitochondria Different-Phenotype (%): 4%
  Population Mitotic Cells (%): 53%
  Population Normal (%): 90%
  Population Pyknosed Nuclei (%): 15%
  Population Tubulin-Different-Phenotype (%): 35%
  Total Cell Count: 185
[12]
  Population Apoptotic (%): 55%
  Population Fragmented Nuclei (%): 36%
  Population Healthy Nuclei (%): 52%
  Population Hoechst High Intensity Objects (%): 5%
  Population Membrane Permeable-Phenotype (%): 7%
  Population Mitochondria Different-Phenotype (%): 8%
  Population Mitotic Cells (%): 44%
  Population Normal (%): 94%
  Population Pyknosed Nuclei (%): 11%
  Population Tubulin-Different-Phenotype (%): 54%
  Total Cell Count: 166
